High-throughput results from PubChem.
Sampled rows, rich in hits. Any-hit rate of the full collection: about 3.5%.
RGS4 inh = RGS4 inhibitors, primary screen, cell-based, HEK293 M3R inducible RGS4, calcium flux | Fluo-4 calcium flux; hits give high values; triggered by carbachol at its EC20 | B-score at 10 µM | AID 463165, 2010 | Regulator of G-protein signaling 4 (Homo sapiens), P49798 | 0.45% of 310,000 active;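 active means B-score, a plate-corrected calcium signal, over three deviations above library mean, with baseline fluorescence within five deviations of library mean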;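 further: RGS4 expression induced by doxycycline in cells with stable M3 receptor; B-score is computed from the integrated fluorescence ratio over baseline after carbachol; higher B-score means a larger calcium signal and so more RGS4 inhibition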
Target sequence (P49798 whole entry, looked up): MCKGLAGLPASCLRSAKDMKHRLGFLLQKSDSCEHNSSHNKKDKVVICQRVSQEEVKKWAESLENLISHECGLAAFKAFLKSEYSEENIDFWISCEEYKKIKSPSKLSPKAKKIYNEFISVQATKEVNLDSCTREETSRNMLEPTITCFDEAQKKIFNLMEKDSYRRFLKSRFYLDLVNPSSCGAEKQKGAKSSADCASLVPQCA
MrgX1 ag = agonists of human MrgX1 receptor, primary screen, HEK293 cells, Fluo-4 calcium flux. Fluo-4 calcium fluorescence, agonist mode; hits give high values. B-score at 10 µM. 0.44% of 310,000 active. AID 588627, 2011;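 active means calcium response B-score plate-corrected fluorescence ratio at least 3 library SD, with starting fluorescence B-score inside 5 SD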
Target sequence (Q96LB2 whole entry, looked up): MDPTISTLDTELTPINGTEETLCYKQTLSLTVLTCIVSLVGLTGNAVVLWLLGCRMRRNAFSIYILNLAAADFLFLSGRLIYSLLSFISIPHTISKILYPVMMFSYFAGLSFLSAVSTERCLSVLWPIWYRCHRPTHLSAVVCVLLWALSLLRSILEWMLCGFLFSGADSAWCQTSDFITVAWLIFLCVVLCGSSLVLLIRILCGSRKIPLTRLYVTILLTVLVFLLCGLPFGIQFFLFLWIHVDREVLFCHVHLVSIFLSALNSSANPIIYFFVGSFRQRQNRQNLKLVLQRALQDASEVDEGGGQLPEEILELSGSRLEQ
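Test system: HEK293 cells stably expressing human MrgX1 receptor; amount: 15,000 cells per well; doses: compound delivered in addition one of three; times: overnight plating before 1 h dye loading; detection: Fluo-4 NW calcium-flux fluorescence, kinetic read; read-out basis: B-scored fluorescence response ratio; controls: positive and negative controls per plate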
MrgX1 allo act = positive allosteric modulators of MrgX1, primary screen, HEK293 cells, Fluo-4 calcium flux; Mas-related G-protein coupled receptor member X1 (Homo sapiens), Q96LB2; FDSS; hits give high values; B-score at 10 µM; 0.63% of 310,000 active;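 active means plate-corrected calcium response at least 3 library SD above typical, normal starting fluorescence, not activating the receptor alone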;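 further: compound read alongside a low EC10 to EC30 dose of BAM8-22 agonist; peak minus trough fluorescence over baseline measured at the second addition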
MrgX1 antag = antagonists of human MrgX1 receptor, primary screen, HEK293 cells, Fluo-4 calcium flux | BAM8-22 antagonism; hits give low values | 1.3% of 310,000 active | B-score at 10 µM;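 active means calcium-response B-score plate-corrected more than 3 library SD below zero, starting fluorescence within 5 deviations, no agonist response on first addition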;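 further: peak minus trough fluorescence over baseline after final BAM8-22 challenge near maximal dose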
RGS4 act = RGS4 potentiators or activators, primary screen, cell-based, HEK293 M3R inducible RGS4, calcium flux. carbachol calcium flux Fluo4; hits give low values. B-score at 10 µM. 0.92% of 310,000 active;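 active means B-score of the integrated calcium signal more than 4 SD below the library mean, with starting fluorescence not abnormally high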;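 further: negative B-score means reduced calcium response which marks RGS4 activation or potentiation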
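System: HEK293 FlpIn-TREx cells, stable M3R, doxycycline-inducible RGS4. Timing: overnight RGS4 induction, 30 min dye load 37 °C, 20 min compound RT. Also added: carbachol, ECmax concentration. Measured by: Fluo4 fluorescence kinetic imaging of calcium. Evaluation: integrated calcium ratio converted to B score.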
MrgX1 ag reconf = MrgX1 receptor agonists, duplicate retest, confirmation, HEK293 cells, Fluo-4 calcium flux; shares compounds with MrgX1 ag; Fluo-4 calcium fluorescence, FDSS; activation, % at 10 µM; 78% of 600 active;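 active means calcium signal rise, corrected for plate position, at least 3 library SD high, with starting brightness within 5 such deviations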
HEK293 Ca flux = nonspecific calcium signal in parental HEK293, confirmation, counter-screen for MrgX1 antagonist project, parental HEK293 cells, Fluo-4 calcium flux. shares compounds with MrgX1 antag. Fluo-4 calcium fluorescence, FDSS. fluorescence ratio F(max-min)/F0 at 10 µM. 2% of 4,000 active;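 active means duplicate-averaged calcium fluorescence ratio at least three times the standard deviation of buffer wells, a nonspecific response in parental cells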
HEK293 Ca counter = calcium response in parental HEK293 cells, primary screen, counter-screen for MrgX1 allosteric activator project, cell-based, Fluo-4 calcium flux, duplicate; Fluo-4 fluorescence ratio; hits give high values; 0.4% of 4,000 active; fluorescence ratio F(max-min)/F0 at 10 µM; shares compounds with MrgX1 antag;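 active means calcium fluorescence ratio, averaged over duplicates, at least 3 SD of the buffer-well ratio, meaning a nonspecific response in receptor-free cells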;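 further: untransfected parental HEK293 lacking MrgX1 used as counterscreen for MrgX1 allosteric activators; fluorescence change taken during the second addition on a kinetic imager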
HEK293 Ca cntr2 = calcium response in parental HEK293 cells, primary screen, counter-screen for MrgX1 agonist project, cell-based, Fluo-4 calcium flux, duplicate, agonist mode; Fluo-4 calcium fluorescence (FDSS); hits give high values; fluorescence ratio F(max-min)/F0 at 10 µM; shares compounds with MrgX1 antag; 8.7% of 4,000 active;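 active means calcium fluorescence ratio at least three times the spread of buffer wells, meaning a non-specific response in parental cells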
* marks the source's active call; other numbers are inactive results; i = inactive; · = no result given.

SMILES | RGS4 inh | MrgX1 ag | MrgX1 allo act | MrgX1 antag | RGS4 act | MrgX1 ag reconf | HEK293 Ca flux | HEK293 Ca counter | HEK293 Ca cntr2
S=C1CCC(c2ccc(Br)cc2)=NN1c1ccccc1 | i | i | i | i | i | · | · | · | ·
CC1CCN(Cc2nnnn2CCCC(=O)NCCc2cnn(C)c2)CC1 | i | i | i | i | i | · | · | · | ·
CCCCCCCN1N=C(C)C(C(=O)c2ccccc2)C1=O (stereo not given) | i | i | i | i | i | · | · | · | ·
O=C(O)c1ccc(NC(=O)C2(c3ccccc3)CCCC2)cc1 | i | i | i | i | i | · | · | · | ·
COc1nc(N/N=C/c2ccc(C)cc2)nc(N2CCCCC2)n1 | i | i | i | i | i | · | · | · | ·
CC(=O)Nc1cccc(C(=O)/C=C/c2ccc[nH]2)c1 | i | i | i | i | i | · | · | · | ·
Cn1c(SCC(=O)Nc2ccc(Br)cn2)nnc1C1CC1 | i | i | i | i | i | · | · | · | ·
CCN(CC)S(=O)(=O)c1ccc(N(C)C)c(NC(=O)CSCc2c(C)noc2C)c1 | i | i | i | i | i | · | · | · | ·
CC(C)Cc1csc(NC(=O)c2ccc(Cl)cc2)c1C(=O)O | i | 37* | i | i | i | 224%* | i | i | 52*
Cc1ccc(/C=C2\SC(=S)N(C3CCS(=O)(=O)C3)C2=O)o1 (stereo not given) | i | i | i | i | i | · | · | · | ·
CCCOc1ccc(C(=O)NNC(=S)NC(=O)c2cccs2)cc1 | i | 110* | i | i | -8.6* | 496%* | i | i | 104*
CN1C=CC=C/C1=C1\SC(=S)N(c2ccccc2)C1=O | i | i | i | i | i | · | · | · | ·
CCC(CC)c1nc(C#N)c(NCc2ccccc2)o1 | i | 27* | i | i | i | 230%* | i | i | 50*
CCOC(=O)C1CCN(Cc2cccc(Oc3ccc(Cl)cc3)c2)CC1 | i | i | i | i | i | · | · | · | ·
Cc1ccc(NS(=O)(=O)c2ccc(C(=O)N3CC(C)CC(C)C3)cc2)cc1 (stereo not given) | i | 28* | i | i | i | 151%* | i | i | 71*
CCCCC(=O)NNC(=S)NC(=O)c1ccc(C)cc1 | i | 150* | i | i | i | 712%* | i | i | 159*
O=C(N/N=C/c1cc([N+](=O)[O-])cc(Br)c1O)C12CC3CCC(CC(C3)C1)C2 | i | 73* | i | i | i | 175%* | i | i | 92*
Cc1cc(C)c2nc(N3CCC(C(=O)NCC4CCCO4)CC3)sc2c1 (stereo not given) | i | i | i | i | i | · | · | · | ·
C[C@H](NC(=O)c1ccc2ccccc2c1)C(=O)N1CCC2(CC1)NCCc1[nH]cnc12 | i | i | i | i | i | · | · | · | ·
COc1ccc(NC(=O)CN(Cc2ccccc2)S(C)(=O)=O)c(OC)c1 | i | i | i | i | i | · | · | · | ·
Cc1[nH][nH]c(=O)c1C(c1ccc(-c2cccc(Cl)c2)o1)c1c(C)[nH][nH]c1=O | i | 29* | i | i | i | 198%* | i | i | 56*
O=C(C#Cc1ccccc1)c1ccco1 | i | 44* | i | i | i | 240%* | i | i | i
Cc1ccc(-c2nc3c(Cl)cc(Cl)cc3c(=O)n2O)cc1 | i | 105* | i | i | i | 482%* | i | i | 104*
CC(=O)c1ccc(OC(C)C)c(CSC(=N)N)c1 | i | 38* | i | i | i | 199%* | i | i | i
O=C(CCCCC(=O)NC1CCCC1)NC1CCCC1 | i | 40* | i | i | i | i | i | i | i
SMILES | RGS4 inh | MrgX1 ag | MrgX1 allo act | MrgX1 antag | RGS4 act | MrgX1 ag reconf | HEK293 Ca flux | HEK293 Ca counter | HEK293 Ca cntr2
CCOC(=O)c1c(CSC(=N)N)n(C)c2cc(Br)c(OC(C)=O)cc12 | i | 46* | i | i | i | 188%* | i | i | i
O=C(COC(=O)c1nc(Cl)ccc1Cl)Nc1ccc2c(c1)OCO2 | i | 28* | i | i | i | i | i | i | i
CCCN=C1N/C(=C\c2ccco2)C(=O)N1c1ccccc1 | i | i | i | i | i | · | · | · | ·
COc1ccc(Cl)cc1NC(=O)CSc1nnc(Cc2ccc(C)cc2)c(=O)[nH]1 | i | 36* | i | i | i | 160%* | i | i | i
COc1cc(/C=C(\C#N)C(=O)c2c[nH]c3ccccc23)cc(OC)c1O | i | 70* | i | i | i | 461%* | i | i | 105*
N#CCCN1CCN(C(=O)c2c(N)no[n+]2[O-])CC1 | i | i | i | i | i | · | · | · | ·
Cc1cc(-c2nnc(CCC(=O)N3CCN(Cc4cccc(F)c4)CC3)o2)c(C)o1 | i | i | i | i | i | · | · | · | ·
COc1ccc(-c2nc3cc(NC(=O)Cc4ccc(OC)c(OC)c4)ccc3o2)cc1 | i | i | i | i | i | · | · | · | ·
C/C(=N\NC(=O)c1cc2ccccc2cc1O)c1ccccn1 | i | 68* | i | i | i | 458%* | i | i | 109*
Cc1ccc(CNC(=O)C2CCCN2C(=O)Nc2ccc(C)cc2)cc1 (stereo not given) | i | i | i | i | i | · | · | · | ·
Cc1ccc(-n2c(CCC(=O)O)ccc2-c2cccs2)cc1 | i | 33* | i | i | i | 149%* | i | i | i
